Reference: ChEMBL document CHEMBL5338774, “Quinazoline-2-Carboxamides as Selective PET Radiotracers for Matrix Metalloproteinase-13 Imaging in Atherosclerosis” (J Med Chem, 2023)
pIC50: −log10 of the molar value.

Assays:
Collagenase 3 = Collagenase 3 (Homo sapiens, UniProt P45452); assay: Inhibition of human recombinant MMP-13 using Mca-Lys-Pro-Leu-GlyLeu-Dpa-Ala-Arg-NH2 as substrate preincubated for 30 mins followed by substrate addition by fluorescence based analysis
[1] = molecular target: Matrix metalloproteinase-9 (Homo sapiens, UniProt P14780); assay: Inhibition of human recombinant MMP-9 incubated for 30 mins by fluorescence based analysis
Chain of Matrix metalloproteinase-9 (P14780 whole entry): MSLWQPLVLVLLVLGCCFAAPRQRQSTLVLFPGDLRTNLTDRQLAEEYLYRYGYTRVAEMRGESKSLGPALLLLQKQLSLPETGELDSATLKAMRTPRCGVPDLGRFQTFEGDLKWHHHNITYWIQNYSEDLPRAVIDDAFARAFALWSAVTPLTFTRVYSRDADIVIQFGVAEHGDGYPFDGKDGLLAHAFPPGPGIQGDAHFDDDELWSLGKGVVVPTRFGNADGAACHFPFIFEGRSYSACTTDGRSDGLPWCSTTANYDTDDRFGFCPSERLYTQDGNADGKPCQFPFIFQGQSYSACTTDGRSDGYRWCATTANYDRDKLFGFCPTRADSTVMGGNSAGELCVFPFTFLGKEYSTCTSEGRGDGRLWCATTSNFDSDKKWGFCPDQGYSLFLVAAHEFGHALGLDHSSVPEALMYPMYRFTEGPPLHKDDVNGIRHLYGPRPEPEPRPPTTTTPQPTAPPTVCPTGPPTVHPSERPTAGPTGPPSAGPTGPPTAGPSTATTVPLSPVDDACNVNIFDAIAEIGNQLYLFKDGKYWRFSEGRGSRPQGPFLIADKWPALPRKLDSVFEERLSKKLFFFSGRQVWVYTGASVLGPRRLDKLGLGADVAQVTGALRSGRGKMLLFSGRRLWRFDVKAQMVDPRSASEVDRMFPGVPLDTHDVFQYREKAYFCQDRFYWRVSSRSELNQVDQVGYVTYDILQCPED

[2] = molecular target: 72 kDa type IV collagenase (Homo sapiens, UniProt P08253); assay: Inhibition of human recombinant MMP-2 incubated for 30 mins by fluorescence based analysis
Chain of 72 kDa type IV collagenase (P08253 whole entry): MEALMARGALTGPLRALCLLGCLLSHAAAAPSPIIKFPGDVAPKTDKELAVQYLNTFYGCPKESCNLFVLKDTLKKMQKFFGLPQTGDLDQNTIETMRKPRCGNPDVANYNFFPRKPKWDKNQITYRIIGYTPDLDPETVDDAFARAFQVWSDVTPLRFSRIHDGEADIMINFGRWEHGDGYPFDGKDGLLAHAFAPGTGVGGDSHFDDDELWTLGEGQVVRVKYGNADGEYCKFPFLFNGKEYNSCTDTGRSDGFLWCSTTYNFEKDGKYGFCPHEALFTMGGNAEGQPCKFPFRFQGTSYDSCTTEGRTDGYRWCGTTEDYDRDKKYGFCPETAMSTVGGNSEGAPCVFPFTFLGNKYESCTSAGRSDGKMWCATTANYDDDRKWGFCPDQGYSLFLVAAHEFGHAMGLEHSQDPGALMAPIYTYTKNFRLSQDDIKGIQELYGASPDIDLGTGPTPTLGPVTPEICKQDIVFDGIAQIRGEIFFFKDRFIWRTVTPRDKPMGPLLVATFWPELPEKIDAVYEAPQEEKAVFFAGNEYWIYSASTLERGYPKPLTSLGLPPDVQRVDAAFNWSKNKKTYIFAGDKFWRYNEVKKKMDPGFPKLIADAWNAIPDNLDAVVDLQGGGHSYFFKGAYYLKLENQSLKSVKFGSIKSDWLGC

Interstitial collagenase = molecular target: T1, Interstitial collagenase (Homo sapiens, UniProt P03956); assay: Inhibition of human recombinant MMP-1 incubated for 30 mins by fluorescence based analysis
T1 sequence (P03956 whole entry): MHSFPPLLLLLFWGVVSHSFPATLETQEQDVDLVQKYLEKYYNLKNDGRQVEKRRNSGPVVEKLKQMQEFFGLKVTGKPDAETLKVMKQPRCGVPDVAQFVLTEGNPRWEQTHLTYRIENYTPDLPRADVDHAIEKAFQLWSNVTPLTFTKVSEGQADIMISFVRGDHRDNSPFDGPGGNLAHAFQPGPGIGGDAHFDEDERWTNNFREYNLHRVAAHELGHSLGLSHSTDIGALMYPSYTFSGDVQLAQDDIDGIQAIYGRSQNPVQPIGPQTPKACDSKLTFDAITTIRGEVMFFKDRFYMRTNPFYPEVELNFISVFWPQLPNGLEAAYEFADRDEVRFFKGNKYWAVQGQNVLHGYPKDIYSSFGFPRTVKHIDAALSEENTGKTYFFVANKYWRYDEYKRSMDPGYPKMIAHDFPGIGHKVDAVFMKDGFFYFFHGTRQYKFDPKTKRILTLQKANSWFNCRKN

Stromelysin-2 = Stromelysin-2 (Homo sapiens, UniProt P09238); assay: Inhibition of human recombinant MMP-10 using […]-Pro-Lys-Pro-Val-Glu-Nval-Trp-Arg-Lys(Dnp)-NH2 as substrate preincubated for 30 mins followed by substrate addition by fluorescence based analysis
Chain of Stromelysin-2 (P09238 whole entry): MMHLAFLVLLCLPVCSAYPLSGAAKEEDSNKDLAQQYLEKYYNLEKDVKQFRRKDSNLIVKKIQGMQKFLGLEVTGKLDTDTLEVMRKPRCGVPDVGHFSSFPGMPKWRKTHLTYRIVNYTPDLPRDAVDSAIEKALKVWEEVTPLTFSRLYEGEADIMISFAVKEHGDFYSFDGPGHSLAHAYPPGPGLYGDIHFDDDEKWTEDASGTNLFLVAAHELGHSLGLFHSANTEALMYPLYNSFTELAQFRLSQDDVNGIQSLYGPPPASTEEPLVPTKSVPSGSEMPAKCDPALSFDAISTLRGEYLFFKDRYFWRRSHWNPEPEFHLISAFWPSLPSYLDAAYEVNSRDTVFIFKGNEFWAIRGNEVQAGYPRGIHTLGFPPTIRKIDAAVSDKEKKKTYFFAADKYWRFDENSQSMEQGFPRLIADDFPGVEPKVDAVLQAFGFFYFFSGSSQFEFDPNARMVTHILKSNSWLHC

Neutrophil collagenase = Neutrophil collagenase (Homo sapiens, UniProt P22894); assay: Inhibition of human recombinant MMP-8 incubated for 30 mins by fluorescence based analysis
Chain of Neutrophil collagenase (P22894 whole entry): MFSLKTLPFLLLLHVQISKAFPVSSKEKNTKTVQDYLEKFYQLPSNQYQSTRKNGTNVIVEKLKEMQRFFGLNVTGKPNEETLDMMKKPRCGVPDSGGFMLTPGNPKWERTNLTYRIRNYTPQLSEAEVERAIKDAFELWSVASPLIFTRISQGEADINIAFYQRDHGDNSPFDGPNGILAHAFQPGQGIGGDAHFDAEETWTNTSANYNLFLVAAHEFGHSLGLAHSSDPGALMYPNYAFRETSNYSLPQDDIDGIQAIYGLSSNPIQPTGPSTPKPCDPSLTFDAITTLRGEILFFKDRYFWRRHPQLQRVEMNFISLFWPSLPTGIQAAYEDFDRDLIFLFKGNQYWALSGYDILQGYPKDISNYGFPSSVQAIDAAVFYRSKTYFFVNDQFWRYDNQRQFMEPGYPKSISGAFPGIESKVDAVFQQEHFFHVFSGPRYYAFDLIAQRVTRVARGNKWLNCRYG

[3] = Drug distribution in western atherogenic diet fed ApoE-/- mouse myocardium assessed as myocardial retention at […], iv administered as bolus injection measured for 60 mins by PET analysis; type: ADME, organism-based; conditions: in vivo, 1 h
Method in brief: (§1)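 A 10 min transmission scan preceded tail-vein IV bolus of radiotracer (~7.5 MBq, over 30 s) in diet-fed ApoE-/- mice. Dynamic whole-body PET ran for 60 min (4×15 s, 4×1 min, 11×5 min frames), corrected for attenuation and scatter, 3D-OSEM/MAP reconstruction. Volumetric organ ROIs gave %ID·cc⁻¹ time-activity curves; n = 2 per group.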

[4] = Drug distribution in western atherogenic diet fed ApoE-/- mouse liver at […], iv administered as bolus injection measured for 60 mins by PET analysis; type: ADME, organism-based; conditions: in vivo, 1 h; method in brief: as §1
[5] = Drug distribution in western atherogenic diet fed ApoE-/- mouse intestine at […], iv administered as bolus injection measured for 30 mins by gamma counter analysis; type: ADME, organism-based; conditions: in vivo, 0.5 h
Method in brief: (§2)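 Diet-fed male ApoE-/- mice (39 ± 5 g, n = 4-6) under 2% isoflurane received radiotracer (~7.5 MBq, 100-200 µL) IV by tail-vein bolus over 30 s. After 30 min, blood was taken by cardiac puncture, then PBS/formalin perfusion and organ dissection. Uptake is decay-corrected %ID normalized to tissue mass (%ID/g).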

[6] = Drug distribution in western atherogenic diet fed ApoE-/- mouse muscle tissue at […], iv administered as bolus injection measured for 30 mins by gamma counter analysis; type: ADME, organism-based; conditions: in vivo, 0.5 h; method in brief: as §2
[7] = Drug distribution in western atherogenic diet fed ApoE-/- mouse spleen at […], iv administered as bolus injection measured for 30 mins by gamma counter analysis; type: ADME, organism-based; conditions: in vivo, 0.5 h; method in brief: as §2
[8] = Drug distribution in western atherogenic diet fed ApoE-/- mouse pancreas at […], iv administered as bolus injection measured for 30 mins by gamma counter analysis; type: ADME, organism-based; conditions: in vivo, 0.5 h; method in brief: as §2
[9] = Drug distribution in western atherogenic diet fed ApoE-/- mouse blood assessed as compound remaining at […], iv administered as bolus injection measured for 30 mins by gamma counter analysis; type: ADME, organism-based; conditions: in vivo, 0.5 h; method in brief: as §2
[10] = Octanol/PBS distribution coefficient, logD of compound at pH 7.4 incubated for 10 mins under shaking condition by gamma counter analysis; type: physicochemical
Method in brief: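 Radiotracer partitioning between 1-octanol and 1× PBS at pH 7.4. Mean ± standard error of two independent experiments, each in quadruplicate.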

[11] = Drug distribution in western atherogenic diet fed ApoE-/- mouse lung at […], iv administered as bolus injection measured for 30 mins by gamma counter analysis; type: ADME, organism-based; conditions: in vivo, 0.5 h; method in brief: as §2
[12] = Drug distribution in western atherogenic diet fed ApoE-/- mouse aortic plaques at […], iv administered as bolus injection measured for 30 mins by Oil Red O staining based autoradiography; type: ADME, organism-based, Aorta; conditions: in vivo, 0.5 h
Method in brief: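 Male ApoE-/- mice were fed a western atherogenic diet from 8 weeks of age for 13-16 weeks. Radiotracer (~7.5 MBq) was given IV by tail-vein bolus over 30 s. Blocking: unlabelled tracer analogue (2.5 mg/kg; DMA/propylene glycol/PEG400/water) or WAY170523 (7.5 mg/kg; DMSO/PEG400/water), both IV 15 min before. At 30 min, perfused aortae were exposed to a phosphor screen for 10 half-lives (%ID·mm⁻²), with ORO staining.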

[13] = Drug distribution in western atherogenic diet fed ApoE-/- mouse bone at […], iv administered as bolus injection measured for 30 mins by gamma counter analysis; type: ADME, organism-based, Bone element; conditions: in vivo, 0.5 h; method in brief: as §2
[14] = Stability of compound in 10% EtOH/saline assessed as compound degradation measured upto 75 mins by analytical radio-HPLC analysis; type: physicochemical; conditions: buffer, 1.25 h
Method in brief: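 Radiotracer formulated in 10% EtOH/0.9% saline was held at room temperature up to 75 min. Samples were analysed by analytical radio-HPLC (C18, 0.1 M ammonium formate/ACN gradient, 1 mL·min⁻¹).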

[15] = Drug distribution in western atherogenic diet fed ApoE-/- mouse brain at […], iv administered as bolus injection measured for 30 mins by gamma counter analysis; type: ADME, organism-based; conditions: in vivo, 0.5 h; method in brief: as §2
[16] = Drug distribution in western atherogenic diet fed ApoE-/- mouse fat tissue at […], iv administered as bolus injection measured for 30 mins by gamma counter analysis; type: ADME, organism-based, Adipose tissue; conditions: in vivo, 0.5 h; method in brief: as §2
[17] = Drug distribution in western atherogenic diet fed ApoE-/- mouse kidney at […], iv administered as bolus injection measured for 60 mins by PET analysis; type: ADME, organism-based; conditions: in vivo, 1 h; method in brief: as §1
[18] = Drug distribution in western atherogenic diet fed ApoE-/- mouse myocardium assessed as compound remaining at […], iv administered as bolus injection measured for 30 mins by gamma counter analysis; type: ADME, organism-based; conditions: in vivo, 0.5 h; method in brief: as §2
[19] = Tmax in western atherogenic diet fed ApoE-/- mouse blood at […], iv administered as bolus injection measured for 60 mins by PET analysis; type: ADME, organism-based; conditions: in vivo, 1 h; method in brief: as §1
[20] = Drug distribution in western atherogenic diet fed ApoE-/- mouse stomach at […], iv administered as bolus injection measured for 30 mins by gamma counter analysis; type: ADME, organism-based; conditions: in vivo, 0.5 h; method in brief: as §2
[21] = Drug distribution in western atherogenic diet fed ApoE-/- mouse kidney at […], iv administered as bolus injection measured for 30 mins by gamma counter analysis; type: ADME, organism-based; conditions: in vivo, 0.5 h; method in brief: as §2
[22] = Stability in western atherogenic diet fed ApoE-/- mouse plasma assessed as intact compound level at ~75 MBq, iv administered as bolus injection and measured after 30 mins by gamma counter analysis; type: ADME, organism-based; conditions: read-out: Stability
Method in brief: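 Blood was drawn by cardiac puncture into K₂EDTA tubes 30 min after IV radiotracer in diet-fed ApoE-/- mice. Optional IV pretreatment 15 min before: unlabelled analogue 2.5 mg/kg or WAY170523 7.5 mg/kg. Pooled protein-free plasma was spiked with standard and run on radio-HPLC (C18, ammonium formate/ACN). Fractions were collected each minute and gamma-counted to give the parent fraction.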

| SMILES | pIC50 (Collagenase 3) | pIC50 [1] | pIC50 [2] | pIC50 (Interstitial collagenase) | pIC50 (Stromelysin-2) | pIC50 (Neutrophil collagenase) | further results |
| --- | --- | --- | --- | --- | --- | --- | --- |
| COc1ccc(CCOc2c(F)ccc3nc(C(=O)NCc4ccc(F)c(C)c4)[nH]c(=O)c23)cc1 | 7.62 | < 5.00 | < 5.00 | < 5.00 | 5.04 | 6.11 | – |
| COc1ccc(CNC(=O)c2nc3ccc(F)c(OCCc4ccc(O)cc4)c3c(=O)[nH]2)cc1 | 7.32 | < 5.00 | < 5.00 | < 5.00 | 5.17 | 5.82 | – |
| COc1ccc(CNC(=O)c2nc3ccc(F)c(F)c3c(=O)[nH]2)cc1 | 6.50 | – | – | – | – | – | – |
| Cc1cc(CNC(=O)c2cc(C(=O)NCc3ccc(OCC[18F])cc3)ncn2)ccc1F | – | – | – | – | – | – | Drug uptake [3]: ~ 5 %ID/cc; Drug uptake [4]: ~ 12 %ID/cc |
| Cc1cc(CNC(=O)c2nc3ccc(F)c(OCCF)c3c(=O)[nH]2)ccc1F | 7.80 | < 5.00 | < 5.00 | < 5.00 | 5.51 | 5.92 | – |
| Cc1cc(CNC(=O)c2nc3ccc(F)c(OCCc4ccc(O[11CH3])cc4)c3c(=O)[nH]2)ccc1F | – | – | – | – | – | – | Drug uptake [5]: < 7 % ID/g; Drug uptake [6]: ~ 2 % ID/g; Drug uptake [7]: ~ 2 % ID/g; Drug uptake [8]: 3.27 % ID/g; Drug uptake [9]: 1.83 % ID/g; logD at 10 min [10]: 3.76; Drug uptake [11]: ~ 2 % ID/g; Drug uptake [12]: 129.8 %ID.m^-2; Drug uptake [13]: ~ 2 % ID/g; Stability [14]: Stable; Drug uptake [15]: ~ 2 % ID/g; Drug uptake [16]: ~ 2 % ID/g; Drug uptake [17]: 7.4 %ID/cc; Drug uptake [18]: ~ 1 % ID/g; Drug uptake [3]: < 0.5 %ID/cc; Tmax [19]: 37.5 s; Drug uptake [20]: ~ 2 % ID/g; Drug uptake [21]: < 7 % ID/g; Drug uptake [4]: 9.3 %ID/cc; remaining at 0.5 h [22]: 70% |

Second part, led by results:

| pIC50 (Collagenase 3) | pIC50 [1] | pIC50 [2] | pIC50 (Interstitial collagenase) | pIC50 (Stromelysin-2) | pIC50 (Neutrophil collagenase) | SMILES | further results |
| --- | --- | --- | --- | --- | --- | --- | --- |
| 8.54 | < 5.00 | < 5.00 | < 5.00 | 5.57 | 5.85 | COc1ccc(CNC(=O)c2nc3ccc(F)c(OCCc4ccc(C(=O)O)cc4)c3c(=O)[nH]2)cc1 | – |
| 7.92 | < 5.00 | < 5.00 | < 5.00 | 5.16 | 5.66 | Cc1cc(CNC(=O)c2nc3ccc(F)c(OCCc4ccc(O)cc4)c3c(=O)[nH]2)ccc1F | – |
| 6.95 | – | – | – | – | – | COc1ccc(CCOc2c(F)ccc3nc(C(=O)NCc4ccc(OC)cc4)[nH]c(=O)c23)cc1 | – |
